# Bioassay records from PubChem.
# An excerpt weighted towards active compounds, which were near 2% of everything screened.
# Granule exo inh: LAMP-1 surface exposure blockers, TALL-104 cells – cell-based, flow cytometry, MLPCN library, primary screen | TALL-104 LAMP-1 surface exposure; cells stimulated with thapsigargin and PMA | inhibition, % at 10 µM | 360,000 tested, 0.66% active;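 active means inhibition above about 55%, limit read from the data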
# FGF22 binding: binders of human FGF22 protein, primary screen, FGF22 synaptogenesis inhibitor project, biophysical, thermal shift, single point; activity (Tm shift, normalised), % at 9.99 µM; recombinant FGF22 thermal shift, SYPRO orange fluorescence; percent of sucrose octasulfate shift, DMSO zero; 340,000 tested, 1.5% active; Fibroblast growth factor 22 (Homo sapiens), Q9HCT0;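 active means mean Tm shift, scaled 0 neutral to 100 positive control, at about 1.3% or above, every replicate too, limit read from the data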
# Target sequence (Q9HCT0 whole entry, looked up): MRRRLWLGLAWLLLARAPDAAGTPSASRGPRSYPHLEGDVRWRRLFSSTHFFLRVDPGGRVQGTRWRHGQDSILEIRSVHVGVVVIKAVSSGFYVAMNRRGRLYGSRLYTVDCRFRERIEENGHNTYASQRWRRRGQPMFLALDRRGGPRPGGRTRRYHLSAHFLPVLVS
# MT1-MMP act inh: blockers of MT1-MMP proenzyme processing, primary screen, HT1080 RFP-PRO-GFP cells, GFP/RFP fluorescence; AID 651647, 2012; GFP/RFP ratio fluorescence, overnight; percent of plate control window, DMSO zero; 360,000 tested, 0.061% active; GFP/RFP ratio change, % at 20 µM;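 active means GFP/RFP ratio change of at least 30% with cell ATP level not reduced by more than half and red fluorescence within 50% of control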
#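 Assay system: HT1080 RFP-PRO-GFP cells | Dosing: 20 µM single dose, 1% DMSO | Incubation: Cells overnight before dosing, compound overnight, 37 °C, 5% CO2 | Evaluation: GFP/RFP fluorescence ratio | Control set: DMSO-only wells and HT1080 RFP-L50D-GFP cell wells as references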
# ABCB6 inh 2: ABCB6 transporter inhibitors, primary screen, K562-ABCB6 cells, flow cytometry, MLPCN library | K562-ABCB6 porphyrin accumulation, 1 h; stronger effect = lower value | AID 602162, 2011 | ATP-binding cassette sub-family B member 6 (Homo sapiens), Q9NP58 | 360,000 tested, 0.19% active | fluorescence ratio to DMSO, % at 10 µM;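 active means fluorescence ratio to DMSO below 75%, the collection mean minus 3 SD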;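 further: signal is porphyrin accumulated inside mitochondria; lower ratio means ABCB6 inhibition with less porphyrin fluorescence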
# VLA-4 inh: inhibition in human VLA-4 binding assay, primary screen, VLA-4 allosteric modulator project, MLPCN library, flow cytometry, VLA-4 expressing cells; AID 2557, 2010; ligand binding flow cytometry; 330,000 tested, 0.2% active; inhibition, % (about 7 µM as worked out from the volumes in the protocol); in the data active means inhibition above about 50%
# DAGLB inhibitor: DAGLB lipase inhibitors, primary screen, biochemical, fluorescence, HTS. Diacylglycerol lipase-beta (Homo sapiens), Q8NCG7. HEK293T DAGLB membrane lysate, EnzChek fluorogenic substrate. inhibition, % at 5.17 µM. 340,000 tested, 0.059% active. AID 504411, 2011; in the data active means inhibition above about 34%
# Granule exo CP1: inhibitors of lytic granule exocytosis, confirmation, TALL-104 cells, flow cytometry, Cherry Pick01. LAMP-1 externalization; stimulated with PMA plus thapsigargin. shares compounds with Granule exo inh. inhibition, % at 10 µM. AID 651954, 2012. 1,500 tested, 11% active; in the data active means inhibition above about 60%
# Hits are given with their value; – = inactive; · = not tested or not shown.
SMILES,Granule exo inh,FGF22 binding,MT1-MMP act inh,ABCB6 inh 2,VLA-4 inh,DAGLB inhibitor,Granule exo CP1
N#Cc1nc(-c2ccc(OCc3ccccc3)cc2)oc1NCCCn1ccnc1,81,·,–,–,–,–,–
O=C(Cc1ccncc1)Nc1ccc2c(c1)[C@@H]1C[C@@H](CC(=O)NC3CCCC3)O[C@H](CO)[C@@H]1O2,·,–,·,·,·,·,·
CCOC(=O)Cn1c(=N)n(CCOc2ccc(Br)cc2)c2ccccc21,65.7,–,–,–,–,·,–
CC(C)CCN1CCN(Cc2nc3ccccc3s2)CC1CCO (stereo not given),–,–,–,–,–,–,·
O=C(Nc1ccccc1Cl)c1sccc1-c1ccccc1,80.8,–,–,–,–,–,–
Cc1ccc(C)n1-c1nn(S(=O)(=O)c2ccccc2)c2cccc(F)c12,56.2,–,–,–,–,·,–
CC(C)NC(=O)N(C)C[C@H]1OCCCC[C@H](C)Oc2ccc(NS(=O)(=O)c3cccs3)cc2C(=O)N([C@@H](C)CO)C[C@H]1C,·,–,·,·,·,·,·
CO[C@H]1CN(C)C(=O)c2cc(NC(C)=O)ccc2OC[C@H](C)N(C(=O)c2ccc(F)cc2)C[C@H]1C,·,–,·,·,·,·,·
COc1cc([N+](=O)[O-])ccc1NC(=O)CC(C)C,–,·,–,–,–,–,·
CCN(Cc1ccccc1)S(=O)(=O)c1ccc(C(=O)N(CCCN(C)C)c2nc3cc4c(cc3s2)OCO4)cc1,66,–,–,–,–,–,–
CC1(C)CC(=O)C2=C(C1)N(CC1CCCO1)C(=O)NC2(C(F)(F)F)C(F)(F)F (stereo not given),–,–,–,–,–,–,·
C=C(C)COc1ccc(-c2[nH]ncc2-c2ccccc2)c(O)c1,85,·,–,–,–,–,–
COc1ccccc1C(=O)NCC1(c2ccccc2)CCCC1,80.5,43.1,–,–,–,–,–
Cc1ccc(-n2sc3cc(F)ccc3c2=O)c(C)c1,–,–,–,–,·,–,·
COc1ccc2c3c([nH]c2c1)[C@H](CO)N(C(=O)c1cnccn1)CC31CCN(C(=O)c2cnccn2)CC1,·,–,·,·,·,·,·
CCS(=O)(=O)NCC[C@@H]1CC[C@H](NS(=O)(=O)c2ccccc2C)[C@H](CO)O1,·,–,·,·,·,·,·
CCOC(=O)c1c(-c2ccccc2)oc2ccc(OCC(O)CN(C)C)cc12 (stereo not given),84,–,–,–,–,–,–
CCN(CC)CCCN(C(=O)c1cccc(C)c1)c1nc(-c2ccc(OC)cc2)cs1,–,–,·,–,–,–,·
COc1cc(-c2coc3c(C(=O)NCc4ccc(N(C)C)cc4)cccc23)ccc1O,–,–,–,–,·,·,·
O=C(CSc1nc2ccccc2[nH]1)Nc1cc(C(F)(F)F)ccc1N1CCOCC1,62.4,·,–,–,–,–,–
Cc1ccc(S(=O)(=O)N2CCC(=O)N(C(COCc3ccccc3)Cc3ccccc3)CC2)cc1 (stereo not given),89.8,–,–,–,–,–,–
C[C@@H]1CN([C@H](C)CO)C(=O)c2cc(NS(=O)(=O)c3ccc(Cl)cc3)ccc2O[C@@H](C)CCCCO[C@@H]1CN(C)C(=O)C1CCCCC1,·,–,·,·,·,·,·
COc1cc(Sc2ccc(C)cc2)c(OC)cc1N,93.7,·,–,–,–,–,–
COc1ccc(N2CCOCC2)c(NC(=O)c2cc3ccccc3o2)c1,74.9,–,–,–,–,–,–
O=C(Nc1ccccc1)N1CCCCN2[C@@H](CO)[C@H](c3ccc(C4=CCCCC4)cc3)[C@@H]2C1,·,–,·,·,·,·,·
SMILES,Granule exo inh,FGF22 binding,MT1-MMP act inh,ABCB6 inh 2,VLA-4 inh,DAGLB inhibitor,Granule exo CP1
CCCCCCCCC(c1nc2ccccc2[nH]1)N1CCN=C1c1cc2ccccc2[nH]1 (stereo not given),75.6,–,–,–,·,·,–
COc1ccc(C)cc1N,·,–,·,·,·,·,·
O=C(C[C@H]1CC[C@H]2[C@@H](COC[C@H](O)CN2Cc2cccc(C(F)(F)F)c2)O1)NCc1ccncc1,·,–,·,·,·,·,·
CCCNC(=O)N1[C@@H](CO)[C@@H]2c3ccccc3N(C(=O)Nc3cccc(F)c3)C[C@@H]21,·,–,·,·,·,·,·
O=C1c2cccc3cccc(c23)C(=O)N1CC1CCN(CC(O)COc2ccc3ccccc3c2)CC1 (stereo not given),58.0,–,–,–,–,–,–
O=C(NCC[C@H]1CC[C@H](NC(=O)c2cccnc2)[C@H](CO)O1)Nc1ccc(F)cc1,·,–,·,·,·,·,·
COc1cccc(S(=O)(=O)Nc2ccc3c(c2)OC[C@H](C)NC[C@H](C)[C@H](OC)CN(C)C3=O)c1,·,–,·,·,·,·,·
CN1CCN(C(=O)[C@H]2[C@H](CO)[C@H]3Cn4c(ccc(-c5cncnc5)c4=O)[C@H]3N2CC2CC2)CC1,·,–,·,·,·,·,·
COc1cc(-c2coc3c(C(=O)NCc4ccc(OC)c(OC)c4)cccc23)ccc1O,66.1,–,–,–,·,·,91.6
C[C@@H]1CN([C@@H](C)CO)C(=O)c2cc(NC(=O)Cc3ccccc3)ccc2O[C@@H](C)CCCCO[C@@H]1CN(C)Cc1ccc2c(c1)OCO2,·,–,·,·,·,·,·
CC1(C(=O)NS(=O)(=O)c2ccccc2C(F)(F)F)CCN1C(=O)CC1CCCCC1 (stereo not given),–,–,–,–,·,·,·
Cc1cccc(Cn2nc(C(C)(C)C)cc2C(=O)Nc2ccc(F)cc2)c1,56,–,–,–,–,·,–
CCc1ccc(NC(=O)CSc2nc3ccccc3c(=O)n2CCCN2CCC(C)CC2)cc1,86.7,–,–,–,–,–,–
CCCOc1ccc(Oc2nc(-c3ccncc3)nc3ccccc23)cc1,93.7,–,–,–,–,–,–
CCCn1c(C(O)c2cccc(OC)c2)nc2ccccc21 (stereo not given),73.2,–,–,–,·,–,–
O=C1Nc2ccc(Br)cc2/C1=C/C(=O)c1ccccc1,73.3,–,–,–,·,–,83.3
CCN(CC(=O)NCc1cccs1)C(=O)c1cccc(S(=O)(=O)N2CCc3ccccc32)c1,64.9,–,–,–,–,–,–
CNC[C@@H]1Oc2cc(C#CCN(C)C)ccc2S(=O)(=O)N([C@@H](C)CO)C[C@@H]1C,·,–,·,·,·,·,·
